Results taken from ChEMBL document CHEMBL1144398, “Structure-based design, parallel synthesis, structure-activity relationship, and molecular modeling studies of thiocarbamates, new potent non-nucleoside HIV-1 reverse transcriptase inhibitor isosteres of phenethylthiazolylthiourea derivatives” (J Med Chem, 2005).

What was measured:
[1] = tested on: MT4; experiment: Effective concentration require to protect MT-4 cells from human immunodeficiency virus type 1 induced cytopathogenicity was determined by MTT method; format: functional, cell-based
Outline: (§1)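 MT-4 cells infected with HIV-1, with test compounds added. Protection from virus-induced cytopathogenicity was read by MTT. EC50 is the concentration giving 50% protection. Values are means of three separate experiments, with variation among triplicates under 10%. Trovirdine served as the reference.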

[2] = tested on: C8166; experiment: Effective concentration required to reduce the amount of p24 antigen levels in wild type human immunodeficiency virus type 1 infected C8166 cultures; format: functional
Outline: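 C8166 cultures infected with wild-type HIV-1. p24 antigen in the cultures was measured after compound treatment, and EC90 is the concentration that reduces p24 by 90%. Trovirdine served as the reference.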

[3] = tested on: MT4; experiment: Effective concentration require to protect MT-4 cells from HIV-1 Y181C mutant induced cytopathogenicity was determined by MTT method; format: functional, cell-based, Homo sapiens
Outline: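 HIV-1 strains carrying the Y181C RT mutation in MT-4 cells. EC50 is the concentration giving 50% protection from virus-induced cytopathogenicity, read out by MTT. Trovirdine was run as the reference. Values are means of three separate experiments.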

[4] = tested on: MT4; experiment: Cytotoxic concentration required to reduce the viability of mock infected MT-4 cells determined by MTT method; format: functional; conditions: Homo sapiens
Outline: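 Viability of mock-infected MT-4 cells, assayed in parallel with the antiviral test, read by MTT. CC50 is the concentration that lowers viability by 50%. Values are means of three separate experiments, with variation among triplicates under 10%. The highest concentration tested was 100 µM.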

[5] = tested on: MT4; experiment: Ratio of CC50 to that of EC50 determined in MT-4 cells; format: functional
Outline: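 Selectivity index, calculated as CC50/EC50. CC50 came from MTT viability of mock-infected MT-4 cells and EC50 from MTT-read protection of HIV-1-infected MT-4 cells from cytopathogenicity, with both run in parallel. Values are means of three experiments.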

[6] = target: T1, Human immunodeficiency virus type 1 reverse transcriptase (Human immunodeficiency virus 1, UniProt Q72547); experiment: Inhibitory concentration against HIV-1 virion reverse transcriptase
[7] = target: Human immunodeficiency virus type 1 reverse transcriptase (Human immunodeficiency virus 1, UniProt Q72547, Y181C); experiment: Inhibitory concentration against HIV-1 mutant reverse transcriptase (Y181C)
[8] = target: T1, Human immunodeficiency virus type 1 reverse transcriptase; experiment: Inhibitory concentration against HIV-1 mutant reverse transcriptase (K103R)
[9] = target: T1, Human immunodeficiency virus type 1 reverse transcriptase; experiment: Inhibitory concentration against HIV-1 wild type reverse transcriptase (IIIB)
[10] = target: Human immunodeficiency virus type 1 reverse transcriptase (Human immunodeficiency virus 1, UniProt Q72547, K103N/Y181C); experiment: Inhibitory concentration against HIV-1 mutant reverse transcriptase (K103N+Y181C)
[11] = tested on: MT4; experiment: Effective concentration require to inhibit human immunodeficiency virus type 1 induced cytopathogenicity in MT-4 cells determined by MTT method; format: functional, cell-based; outline: as §1

O=C1c2ccccc2C(=O)N1CCOC(=S)Nc1ccc(Cl)cc1
EC50 [1]: 0.04 µM | EC90 [2]: 0.04 µM | EC50 [3]: 2.3 µM | CC50 [4]: > 100 µM | SI [5]: >2500

O=C1c2ccccc2C(=O)N1CCOC(=S)Nc1ccc(Br)cc1
EC50 [1]: 0.03 µM | EC90 [2]: 0.015 µM | EC50 [3]: 2.4 µM | CC50 [4]: > 100 µM | SI [5]: >3333

CC(CO/C(S)=N\c1ccc(Cl)cc1)NC(=O)c1ccccc1C(=O)O (stereo unspecified)
EC50 [1]: 5 µM | CC50 [4]: > 100 µM | SI [5]: >20

O=C1c2ccccc2C(=O)N1CCOC(=S)Nc1ccccc1
EC50 [1]: 1.2 µM | IC50 [6]: 0.6 µM | CC50 [4]: > 100 µM | SI [5]: >83.3

Cc1cccc2c1C(=O)N(CCO/C(S)=N/c1ccc(Cl)cc1)C2=O
EC50 [1]: 0.05 µM | CC50 [4]: > 100 µM | SI [5]: >2000

CC(CN1C(=O)c2ccccc2C1=O)O/C(S)=N/c1ccc([N+](=O)[O-])cc1 (stereo unspecified)
EC50 [1]: 8.6 µM | CC50 [4]: > 100 µM | SI [5]: >11.6

O=C1c2ccccc2C(=O)N1CCOC(=S)Nc1ccc(I)cc1
IC50 [7]: > 20 µM | IC50 [8]: 2.3 µM | EC50 [1]: 0.02 µM | EC90 [2]: 0.04 µM | IC50 [9]: 0.09 µM | CC50 [4]: > 100 µM | IC50 [10]: > 20 µM | SI [5]: >5000

O=C(O)c1ccccc1C(=O)NCCO/C(S)=N\c1ccc(OCc2ccccc2)cc1
EC50 [1]: 0.5 µM | CC50 [4]: > 100 µM | SI [5]: >200

Cc1ccc2c(c1)C(=O)N(CCO/C(S)=N/c1ccc([N+](=O)[O-])cc1)C2=O
EC50 [1]: 0.01 µM | CC50 [4]: 80 µM | SI [5]: >8000

O=C1c2ccccc2C(=O)N1CCCOC(=S)Nc1ccc([N+](=O)[O-])cc1
EC50 [1]: 19 µM | CC50 [4]: ≥ 100 µM | SI [5]: >=5.3

CC(CN1C(=O)c2ccccc2C1=O)O/C(S)=N/c1ccc(C#N)cc1 (stereo unspecified)
EC50 [1]: 36 µM | CC50 [4]: > 100 µM | SI [5]: >2.7

O=C1CCC(=O)N1CCOC(=S)Nc1ccc(Cl)cc1
EC50 [1]: 2.4 µM | CC50 [4]: > 100 µM | SI [5]: >42

O=C(O)c1ccccc1C(=O)NCCO/C(S)=N\c1ccc(I)cc1
IC50 [7]: 4.8 µM | IC50 [8]: > 20 µM | EC50 [1]: 0.13 µM | IC50 [9]: 1.7 µM | CC50 [4]: > 100 µM | IC50 [10]: > 20 µM | SI [5]: >769

O=C1c2ccccc2C(=O)N1CCOC(=S)Nc1ccc(F)cc1
EC50 [1]: 0.1 µM | EC90 [2]: 0.1 µM | EC50 [3]: 38 µM | CC50 [4]: > 100 µM | SI [5]: >1000

CC(CN1C(=O)c2ccccc2C1=O)O/C(S)=N/c1ccc(Cl)cc1 (stereo unspecified)
EC50 [1]: 1.7 µM | CC50 [4]: > 100 µM | SI [5]: >58.8

CC(CO/C(S)=N\c1ccc([N+](=O)[O-])cc1)NC(=O)c1ccccc1C(=O)O (stereo unspecified)
EC50 [1]: 13 µM | CC50 [4]: > 100 µM | SI [5]: >7.7

Cc1ccc(/N=C(\S)OC(C)CN2C(=O)c3ccccc3C2=O)cc1 (stereo unspecified)
EC50 [1]: 48 µM | CC50 [4]: > 100 µM | SI [5]: >2.1

Cc1ccc(NC(=S)OCCN2C(=O)c3ccccc3C2=O)cc1
EC50 [11]: 1.8 µM | EC50 [1]: 0.02 µM | EC90 [2]: 0.015 µM | CC50 [4]: > 100 µM | SI [5]: >5000

CC(COC(=S)Nc1ccc(Cl)cc1)N1C(=O)c2ccccc2C1=O (stereo unspecified)
EC50 [1]: 0.05 µM | CC50 [4]: 44 µM | SI [5]: 880

Cc1ccc(/N=C(/S)OC(C)CNC(=O)c2ccccc2C(=O)O)cc1 (stereo unspecified)
EC50 [1]: 41 µM | CC50 [4]: > 100 µM | SI [5]: >2.4

O=C(Nc1ccc([N+](=O)[O-])cc1)OCCN1C(=O)c2ccccc2C1=O
EC50 [1]: 0.5 µM | CC50 [4]: > 100 µM | SI [5]: >200

CC(CN1C(=O)c2ccccc2C1=O)O/C(S)=N/c1ccc(Br)cc1 (stereo unspecified)
EC50 [1]: 2.3 µM | CC50 [4]: > 100 µM | SI [5]: >43.5

N#Cc1ccc(NC(=S)OCCN2C(=O)c3ccccc3C2=O)cc1
EC50 [1]: 0.07 µM | EC90 [2]: 0.1 µM | EC50 [3]: 5.9 µM | CC50 [4]: > 100 µM | SI [5]: >1429

O=C1C2CC=CCC2C(=O)N1CCOC(=S)Nc1ccc(Br)cc1 (stereo unspecified)
EC50 [1]: 2.3 µM | CC50 [4]: > 100 µM | SI [5]: >43

O=C1C2C3C=CC(C3)C2C(=O)N1CCOC(=S)Nc1ccc(Cl)cc1 (stereo unspecified)
EC50 [1]: 68 µM | CC50 [4]: > 100 µM | SI [5]: >1.5

CC(CO/C(S)=N/c1ccc([N+](=O)[O-])cc1)N1C(=O)c2ccccc2C1=O (stereo unspecified)
EC50 [1]: 0.6 µM | CC50 [4]: > 100 µM | SI [5]: >167

O=C1C2CC=CCC2C(=O)N1CCOC(=S)Nc1ccc(Cl)cc1 (stereo unspecified)
EC50 [1]: 9.4 µM | CC50 [4]: > 100 µM | SI [5]: >10.6

Cc1ccc2c(c1)C(=O)N(CCOC(=S)Nc1ccc(Cl)cc1)C2=O
EC50 [1]: 0.025 µM | CC50 [4]: > 100 µM | SI [5]: >4000

Cc1cccc2c1C(=O)N(CCO/C(S)=N/c1ccc([N+](=O)[O-])cc1)C2=O
EC50 [1]: 0.07 µM | CC50 [4]: 71 µM | SI [5]: 1014

O=C1c2ccccc2C(=O)N1CCOC(=S)Nc1ccc([N+](=O)[O-])cc1
EC50 [1]: 0.04 µM | EC90 [2]: 0.03 µM | EC50 [3]: 6 µM | CC50 [4]: 65 µM | SI [5]: 1625

Cl.S=C(NCCc1ccccn1)Nc1ccc(Br)cn1 [TROVIRDINE HYDROCHLORIDE]
IC50 [7]: 15 µM | IC50 [8]: > 20 µM | EC50 [1]: 0.02 µM | EC90 [2]: 0.015 µM | EC50 [3]: 1.2 µM | IC50 [9]: 1.03 µM | CC50 [4]: 60 µM | IC50 [10]: > 20 µM | SI [5]: 3000
